Article PMC2806602 (The Journal of neuroscience : the official journal of the …, 2009)
Residue numbers refer to the chain shown, from its start.

Assays:
[1] = target: T1, GluRδ2^Lc (Rattus norvegicus, UniProt Q63226, A654T); format: cell-based; details: for spontaneously active current relative to baseline with Ba^2+: 0.5 mM Ba^2+ exchanged with 0.5 mM of the divalent cation
T1 sequence (Q63226 24-1007 A654T): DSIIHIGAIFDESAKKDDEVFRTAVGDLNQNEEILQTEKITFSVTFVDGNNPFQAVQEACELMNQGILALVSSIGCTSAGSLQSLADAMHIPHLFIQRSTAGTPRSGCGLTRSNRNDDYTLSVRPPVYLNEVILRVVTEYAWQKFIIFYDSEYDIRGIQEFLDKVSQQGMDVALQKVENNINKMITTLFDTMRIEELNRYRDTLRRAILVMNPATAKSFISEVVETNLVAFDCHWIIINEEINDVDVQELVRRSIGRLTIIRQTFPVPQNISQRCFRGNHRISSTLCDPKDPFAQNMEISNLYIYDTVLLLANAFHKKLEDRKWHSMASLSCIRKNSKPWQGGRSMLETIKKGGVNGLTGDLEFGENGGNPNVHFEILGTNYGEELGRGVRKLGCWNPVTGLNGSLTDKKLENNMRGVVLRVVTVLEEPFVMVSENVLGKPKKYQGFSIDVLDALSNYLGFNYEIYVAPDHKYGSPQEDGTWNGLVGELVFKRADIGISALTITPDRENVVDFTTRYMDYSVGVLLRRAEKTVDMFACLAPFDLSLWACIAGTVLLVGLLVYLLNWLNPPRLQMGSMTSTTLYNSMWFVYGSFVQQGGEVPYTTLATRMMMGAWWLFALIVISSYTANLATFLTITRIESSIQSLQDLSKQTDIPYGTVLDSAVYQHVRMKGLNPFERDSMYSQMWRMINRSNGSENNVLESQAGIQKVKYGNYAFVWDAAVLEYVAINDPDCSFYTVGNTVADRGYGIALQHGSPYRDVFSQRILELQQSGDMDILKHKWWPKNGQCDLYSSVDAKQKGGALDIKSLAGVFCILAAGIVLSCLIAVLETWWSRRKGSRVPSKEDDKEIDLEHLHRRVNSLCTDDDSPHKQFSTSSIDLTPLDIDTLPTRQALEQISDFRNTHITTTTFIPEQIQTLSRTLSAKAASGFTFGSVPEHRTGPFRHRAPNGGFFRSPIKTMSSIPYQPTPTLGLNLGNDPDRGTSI

[2] = target: T2, GluRδ2^Wt (Rattus norvegicus, UniProt Q63226); assay: Two-electrode voltage-clamp recordings in Xenopus oocytes expressing GluRδ2^Wt; format: cell-based; details: 0.5 mM Ba^2+ exchanged with 0.5 mM of the divalent cation
T2 sequence (Q63226 24-1007): T1 sequence (Q63226 24-1007 A654T) with T631A
How it was run: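 Oocytes injected with wild-type receptor cRNA the day after excision and collagenase treatment. Two-electrode voltage clamp at −40 mV and 23°C, 24–72 h post-injection. Bath: 90 mM NaCl, 3 mM KCl, 0.5 mM BaCl2, 10 mM HEPES, pH 7.6. Ba2+ was replaced by 0.5 mM Mg2+, Zn2+, Mn2+, Sr2+ or Ca2+, or Ca2+ was raised stepwise. Choline or NMDG chloride kept osmolarity and Cl− constant. Baseline was current without Ca2+.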

Row | SMILES | spontaneously active current relative to baseline with Ba^2+ [1] | effect of divalent cation on currents at GluRδ2^Wt [2] | modulation of GluRδ2^Lc currents by extracellular Na^+ ([1]; current-voltage relationship at 0, 30, 60, 90 mM Na^+, -60 to +30 mV)
1 | [Mg+2] [Mg^2+] | 1.06 ± 0.01 |  | 
2 | [Mn+2] [Mn^2+] | 2.66 ± 0.13 | no changes were observed | 
3 | [Na+] [Na^+] |  |  | does not modulate GluRδ2
4 | [Sr+2] [Sr^2+] | 1.33 ± 0.05 | no changes were observed | 
5 | [Zn+2] [Zn^2+] | 1.33 ± 0.02 | no changes were observed | 
